Results from PubChem BioAssay AID504382 (The Scripps Research Institute Molecular Screening Center, 2011).
About 460 (18%) of roughly 2,500 compounds were called active. The list is a sample of the results. Unmarked numbers belong to inactive results.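 How the source made its calls: active means mean activation above a cutoff of low control average plus 3 SD from the earlier screen (cut at about 12% in these data); inactive means the rest.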

Assay: compound fluorescence interference without thin filaments, confirmation, artefact control for cardiac RTF calcium sensitizer project, biochemical (AID 504382)
Details: IANBD fluorescence interference counterscreen, buffer, EC20 Ca2+; at 7.2 µM; active compounds read high; scaled: EC20 calcium 0, EC100 calcium 100
In short: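 Medium: MOPS/KCl/MgCl2/EGTA/NTA/DTT buffer, pH 7.2 | Reagent: EC20 calcium, 0.472 mM | Compound dosing: 7.2 µM single dose | Times: 15 min compound exposure at 25 °C | Signal: Fluorescence, 480/540 nm | Measure: Interference relative to controls | Repeats: Triplicate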

Compared with `COc1ccc(/C=N/NC(=O)C(Cc2c[nH]c3ccccc23)NC(=O)OCC(C)C)cc1[N+](=O)[O-]` (configuration not stated), `CCOC(=O)c1c(-c2ccccc2)csc1NC(=O)/C(C#N)=C\c1ccc(O)c(OC)c1` is higher in fluorescence artifact activation: 0.1% for the first, 0.5% for the second.

First: Cc1cccc(CN2C(=O)N/C(=C/c3ccc(C)s3)C2=O)c1
Second: Cc1ccc([N+](=O)[O-])c(OCCCN2C(=O)NC(C)(C)C2=O)c1
The fluorescence artifact activation of the first is higher: 0.03% for the first, 0.02% for the second.

Going from `COc1ccc(C2C(C#N)=C(N)N(c3cccnc3)C3=C2C(=O)CCC3)cc1Cn1cc([N+](=O)[O-])cn1` (configuration not stated) to `COc1ccc(N2CC(C(=O)Nc3nc(-c4ccccc4)c(C(C)=O)s3)CC2=O)c(OC)c1` (configuration not stated), the fluorescence artifact activation falls from 4.77% to 0.16%.

Going from `CCOC(=O)C1C(=O)NC(SCC(N)=O)=C(C#N)C1c1ccccc1OCC` (configuration not stated) to `CCOc1cc(N(CC)CC)ccc1/C=C(/C#N)c1nc2ccccc2[nH]1`, the fluorescence artifact activation falls from 0.28% to 0.26%.

Compared with `Fc1ccc(-c2nc3ccncc3[nH]2)cc1`, `COc1ccc(-c2onc3ccc(C(C)=O)cc23)cc1` is higher in fluorescence artifact activation: 1.25% for the first, 5.91% for the second.

First: Cc1ccc2oc3c(SCc4nc5ccccc5[nH]4)nc(C)nc3c2c1
Second: COc1cccc(/C=N/c2nc3ccccc3[nH]2)c1O
The fluorescence artifact activation of the first is higher: 6.37% for the first, 0.01% for the second.

Compared with `CC1=NN(C(=O)c2ccccc2-n2cccc2)C(O)(C(F)(F)F)C1` (configuration not stated), `CC1=NN(C(=O)c2ccc(Cn3ccc([N+](=O)[O-])n3)cc2)C(O)(C(F)(F)F)C1` (configuration not stated) is higher in fluorescence artifact activation: 0.1% for the first, 5.1% for the second.

Compared with `COc1ccc(OC)c(C2=C/C(=C/c3ccccn3)C(=O)O2)c1`, `COc1ccc(OC)c(-n2nnnc2SCC(=O)NCCc2ccccc2)c1` is higher in fluorescence artifact activation: 0.07% for the first, 3.03% for the second.

Compared with `CCN(CC)c1ccc(/C=C/c2cc(-c3ccccc3)c3ccccc3n2)cc1`, `COc1ccc(C(=O)Nc2ccccc2-c2ccccc2)cc1Cl` is lower in fluorescence artifact activation: 3.44% for the first, 0.15% for the second.

First: C[C@@H]1CC=C[C@H]2[C@H]1C(=O)N(Cc1ccccc1)[C@H]2c1ccc(-c2cc3ccccc3s2)cc1F
Second: Oc1sc(C=Nc2ccccc2)c2ccccc12
The fluorescence artifact activation of the first is higher: 0.21% for the first, -0.05% for the second.

Compared with `COc1ccc(NC(=O)c2cc(C)on2)cc1OC`, `COC(=O)c1c(-c2ccc(OC)c(OC)c2)csc1N` is lower in fluorescence artifact activation: 0.84% for the first, 0% for the second.

First: COc1ccc(-c2cc(C(F)(F)F)nc(S(=O)(=O)CCCC(=O)Nc3cc(C)on3)n2)cc1OC
Second: COc1cc(OC)c(OC)cc1/C=C/C(=O)c1ccc(NS(=O)(=O)c2ccc(C)cc2)cc1
The fluorescence artifact activation of the first is higher: 3.3% for the first, 0.29% for the second.

First: CN(C)c1ccc(/C=C/C(=O)c2c(O)c3ccccc3oc2=O)cc1
Second: Cc1ccc(N=Cc2sc(O)c3ccccc23)cc1
The fluorescence artifact activation of the first is higher: 1.4% for the first, 0% for the second.

Compared with `CN1CCN(c2ccc(-c3cccc(NC(=O)COc4ccccc4)c3)nn2)CC1`, `COc1ccc(-c2nnc(SCC(=O)c3ccc[nH]3)n2-c2ccccc2)cc1` is lower in fluorescence artifact activation: 9.37% for the first, 0.12% for the second.

Compared with `Cc1cc[n+](-c2[nH]c(=O)sc2/C=N/N=C(\[O-])c2ccccc2)cc1C`, `Oc1[nH]c2ccccc2c1N=Nc1cccc(Cl)c1` is lower in fluorescence artifact activation: 3.62% for the first, 0.77% for the second.

Compared with `O=C(NC(NC(=S)Nc1ccccc1C(=O)O)C(Cl)(Cl)Cl)c1ccco1` (configuration not stated), `O=C(CSc1ccc(Cl)cc1)Nc1cccc(NC(=O)c2ccco2)c1` is higher in fluorescence artifact activation: 0% for the first, 0.39% for the second.

Going from `COc1ccc(/C=[N+](\[O-])C2N(c3ccccc3)C(=S)SC2(C)C)cc1OC` (configuration not stated) to `COc1cc(OC)c(NC(=O)c2cc3ccccc3cc2O)cc1Cl`, the fluorescence artifact activation rises from 0.2% to 0.48%.

Going from `CC(C)N1CC=C2C(C#N)=C(N)C(C#N)(C#N)C(c3ccccc3)C2C1` (configuration not stated) to `COc1cccc(/C=C(/C#N)c2nc3ccccc3[nH]2)c1OC(C)C(=O)O` (configuration not stated), the fluorescence artifact activation rises from 0.48% to 0.54%.

First: O=C(Cc1ccccc1Cl)Nc1cccnc1
Second: CCc1ccc(C(=O)NNc2ccccc2F)cc1
The fluorescence artifact activation of the first is higher: 1.8% for the first, 1.03% for the second.

Compared with `Clc1cccc(C[n+]2cc(-c3ccccc3)n3c2CCC3)c1`, `c1ccc(CCCN2CCN(c3ccccc3)CC2)cc1` is higher in fluorescence artifact activation: -0.06% for the first, 0% for the second.

First: CCc1cc[n+](-c2nc([O-])sc2C=O)cc1
Second: CCOC(=O)c1c(/N=C/c2cccc([N+](=O)[O-])c2O)sc(C)c1C
The fluorescence artifact activation of the first is higher: 2.36% for the first, 2.1% for the second.

Compared with `O=C(O)CCC(=O)Nc1cc(C(F)(F)F)cc(C(F)(F)F)c1`, `COC(=O)CCCNC(=O)CCc1nnc(-c2ccc(-c3ccccc3)cc2)o1` is lower in fluorescence artifact activation: 3.32% for the first, -0.05% for the second.

Going from `CC1=NN(c2ccc(Br)cc2)C(=O)/C1=C/c1ccc(-c2ccccc2C(=O)O)o1` to `COc1ccc(N2C(=O)[C@@H]3[C@H](C2=O)[C@H](C(C)=O)N2c4ccccc4C=C[C@@H]32)cc1`, the fluorescence artifact activation falls from 0.09% to 0.08%.

First: CCOC(=O)c1c(NC(=O)COC(=O)Cc2ccccc2[N+](=O)[O-])sc(C(=O)N(C)C)c1C
Second: CN(C)CCNC(=O)c1c(CSc2ccc(Cl)cc2)noc1C(=O)NCc1ccccc1
The fluorescence artifact activation of the first is lower: -0.03% for the first, 0.05% for the second.

Compared with `CCC(/C=C1\Oc2ccc(OC)cc2N1C)=C\c1sc2ccccc2[n+]1CCCS(=O)(=O)[O-]`, `COc1ccc(CN(Cc2cccn2C)S(=O)(=O)c2ccccc2)cc1` is lower in fluorescence artifact activation: 4.9% for the first, 0.19% for the second.

Compared with `COc1ccc(NC(=O)C2CC2)cc1OC1CCCC1`, `O=C(CSc1nnc(-c2ccco2)o1)NC1CCCCC1` is lower in fluorescence artifact activation: 0.04% for the first, -0.05% for the second.

First: COc1ccc(C(=O)Nn2cnc3scc(-c4cccs4)c3c2=O)c(O)c1
Second: COc1cccc2cc(-c3nc(-c4cccs4)cs3)c(=O)oc12
The fluorescence artifact activation of the first is higher: 7.33% for the first, -0.05% for the second.

Going from `O=C(NCCN1CCOCC1)c1ccc(CS(=O)(=O)c2c(Cl)cccc2Cl)o1` to `Cc1ccccc1NS(=O)(=O)c1ccc(OCC(=O)N2CCCCC2)cc1`, the fluorescence artifact activation falls from -0.03% to -0.04%.

Going from `CC1CCC(C(C)C)C(OC(=O)Cn2c(-c3ccccc3)[n+](C)c3ccccc32)C1` (configuration not stated) to `NC(=O)C1CCN(C(=O)c2ccc(-c3ccccc3)cc2)CC1`, the fluorescence artifact activation rises from 0% to 4.63%.

Compared with `CCC(C)[C@H](NC(=O)N1CCC(C)CC1)C(=O)OC` (some centres not stated), `CCCNC(=O)C12CCC(C)(C(=O)C1Br)C2(C)C` (configuration not stated) is higher in fluorescence artifact activation: -0.05% for the first, 0.01% for the second.

Compared with `CCn1c(SCC(=O)NNC(=O)c2ccco2)nnc1-c1ccco1`, `COCCn1c(SCC(=O)Nc2ccc(NC(=O)c3ccco3)c(OC)c2)nc2ccccc2c1=O` is higher in fluorescence artifact activation: -0.04% for the first, 1.13% for the second.

Compared with `Cc1ccc(-n2nnnc2C(=Cc2ccc(N(C)C)cc2)c2nnnn2-c2ccc(C)cc2)cc1`, `COCCn1c(-c2ccc(C)cc2)nc2oc3cc(OC)ccc3c(=O)c2c1=O` is higher in fluorescence artifact activation: 0.09% for the first, 0.27% for the second.

Compared with `CCOC(=O)/C(=C/C=C1\Sc2cc(OCC)c(OCC)cc2N1CC)C(C)=O`, `COc1cc(OC)c(C2N(c3ccc(Cl)c(Cl)c3)C(=O)C3CCCN32)cc1OC` (configuration not stated) is lower in fluorescence artifact activation: 5.45% for the first, -0.1% for the second.

Going from `O=C1CCC[C@@H]2Cc3nc4ccc(O)cc4cc3[C@@H]3CCN1[C@H]23` to `c1ccc2c(c1)CN1CCCC1=N2`, the fluorescence artifact activation falls from 1.03% to -0.08%.

First: Cc1occc1C(=O)N=Nc1c(O)n(C)c2ccccc12
Second: O=C(N/N=C/c1c(O)n(-c2ccc(Cl)cn2)c(=O)c2ccccc12)c1ccncc1
The fluorescence artifact activation of the first is higher: 2.27% for the first, 0.02% for the second.

First: O=C(Nc1cc2c(cc1Br)OCCCO2)c1cccnc1
Second: Cc1nnc(N2CCOCC2)c2nn(-c3cccc(Cl)c3)c(C)c12
The fluorescence artifact activation of the first is lower: -0.06% for the first, 0.16% for the second.

First: COc1ccccc1N1C(C)=CC(=C(C#N)c2nc3ccccc3s2)C=C1C
Second: COc1cc(/C=C(\C#N)c2nc3ccccc3[nH]2)ccc1O
The fluorescence artifact activation of the first is higher: 0.18% for the first, 0.06% for the second.

Compared with `CCOc1ccc(CN2CCN(C/C=C/c3ccc(OC)cc3)CC2CCO)cc1` (configuration not stated), `COc1cc(/C=C(\C#N)c2nc3ccccc3[nH]2)cc(OC)c1O` is higher in fluorescence artifact activation: 0.09% for the first, 6.16% for the second.

First: CSc1nnc(N(CCC#N)CCC#N)s1
Second: CC1(C)CC(=O)C(C=Nc2ccc(C(=O)c3ccccc3)cc2N=CC2=C(O)CC(C)(C)CC2=O)=C(O)C1
The fluorescence artifact activation of the first is higher: 11.2% for the first, 0.03% for the second.

`O=C([O-])c1ccccc1-[n+]1c(-c2ccccc2)cc(-c2ccccc2)cc1-c1ccccc1` showed a fluorescence artifact activation of 0%.

For `CCN(CC)c1ccc(/C=C/c2cccc[n+]2C)c(OC)c1`, the fluorescence artifact activation was 22.6% (active).
In the case of `COc1ccc(S(=O)(=O)Nc2cc(C)on2)cc1`, the fluorescence artifact activation is reported as 26.7% (active).
In the case of `O=C(NC(=S)Nc1ccc2oc(=O)ccc2c1)c1ccco1`, the fluorescence artifact activation is reported as 33.8% (active).
With `CC(C)(ONC(=O)Nc1ccccc1Cl)C(=O)O` the fluorescence artifact activation was 314% (active).
With `CC1=NN(c2ccc(C)c(C)c2)C(=O)/C1=C/c1ccc2c(c1)n(C)c(=O)n2C` the fluorescence artifact activation was 16.1% (active).
With `COc1ccc(N/C=C\C(=O)c2ccc(Br)cc2)cc1OC` the fluorescence artifact activation was 15.4% (active).
For `COc1ccc(N=Cc2sc(O)c3ccccc23)cc1`, the fluorescence artifact activation was 27.5% (active).
For `COc1ccc(-n2nnnc2SCC(=O)c2cc3ccccc3o2)cc1`, the fluorescence artifact activation was 12.4% (active).
In the case of `CCOc1ccc(-c2nc3scc(-c4cccs4)c3c(=O)[nH]2)cc1`, the fluorescence artifact activation is reported as 15.2% (active).
For `O=C(CCSc1nnc(-c2ccco2)o1)Nc1ccccc1`, the fluorescence artifact activation was 24.7% (active).
In the case of `CC(C)CN1CCN(Cc2cccn2-c2ccc(Cl)cn2)CC1CCO` (configuration not stated), the fluorescence artifact activation is reported as 26.8% (active).
For `COCCn1c(=O)c2ccccc2c2ccccc2c1=O`, the fluorescence artifact activation was 17.2% (active).
In the case of `CCN(CC(=O)N1CCCC1)S(=O)(=O)c1ccc(OC)cc1`, the fluorescence artifact activation is reported as 87% (active).
In the case of `Cc1ccc(CN2CCN(Cc3ccc(-n4cccn4)cc3C)CC2CCO)cc1` (configuration not stated), the fluorescence artifact activation is reported as 37.2% (active).
In the case of `Cn1c(O)c(/C=N/NC(=O)c2cc3ccccc3cc2O)c2ccccc21`, the fluorescence artifact activation is reported as 70% (active).
With `O=C(O)c1ncc(-c2ccccc2)cn1` the fluorescence artifact activation was 43.6% (active).
In the case of `CCN(CC)c1ccc(/C=C(/C#N)c2nc3ccccc3[nH]2)c(OC(C)C)c1`, the fluorescence artifact activation is reported as 41.8% (active).
With `CCCOc1cc(N(CC)CC)ccc1/C=C(/C#N)c1nc2ccc(C)cc2[nH]1` the fluorescence artifact activation was 12.4% (active).
